Measured values as given in ChEMBL document CHEMBL1148119, “Monoterpene hydroperoxides with trypanocidal activity from Chenopodium ambrosioides” (J Nat Prod, 2002).
Values after ≈ are worked out from the molar mass of the structure shown. Active and inactive are the calls of the source. The calls are words filed in the database; no cut-off is given here.

Columns and labels:
[1] = tested on: Trypanosoma cruzi; test: Trypanocidal activity against Trypanosoma cruzi Tulahuen epimastigotes up to 400 uM after 24 hrs; assay type: functional, organism-based
How it was run: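 Tulahuen epimastigotes maintained in GIT medium with hemin (12.4 μM). Parasite suspension incubated 24 h with sample in EtOH plus autoclaved saline. Motility checked by microscopy (×100) and minimum lethal concentration (MLC) recorded. Duplicate assays; gentian violet positive control.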

[2] = tested on: Trypanosoma cruzi; test: Antitrypanosomal activity against Trypanosoma cruzi trypomastigotes infected in human HeLa cells assessed as inhibition of infection at 1 ug/mL after 4 days by HeLa cell-infection assay; assay type: functional; set-up: scale not given: the % may be the effect or the level left
How it was run: (§1)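 HeLa cells (5 × 10^3 cells/mL/well) grown on coverslips 2 days at 37 °C, 5% CO2, then infected with T. cruzi trypomastigotes (1.2 × 10^4 parasites/well). Compound in ethanol (10 µL) added right after infection. Day 4: fixed, Diff-Quik stained, mounted. >200 host cells in random fields scored for % infected cells (>1 amastigote) and mean amastigotes per infected cell. Mean ± SE.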

[3] = tested on: Trypanosoma cruzi; test: Antitrypanosomal activity against Trypanosoma cruzi trypomastigotes infected in human HeLa cells assessed as inhibition of amastigotes proliferation at 1 ug/mL after 4 days by HeLa cell-infection assay; assay type: functional, organism-based; how it was run: as §1
[4] = tested on: Trypanosoma cruzi; test: Trypanocidal activity against Trypanosoma cruzi Tulahuen epimastigotes assessed as minimal lethal concentration after 24 hrs; assay type: functional
How it was run: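 Tulahuen epimastigotes kept in GIT medium with hemin (12.4 µM). Parasites in medium (10 µL) incubated with sample in EtOH (5 µL) plus autoclaved saline (185 µL) for 24 h. Motility checked by microscopy (×100). MLC taken as minimum lethal concentration. Duplicates; gentian violet positive control.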

[5] = tested on: HeLa; test: Cytotoxicity against human HeLa cells at 10 ug/mL; assay type: cell-based
[6] = tested on: Trypanosoma cruzi; test: Antitrypanosomal activity against Trypanosoma cruzi trypomastigotes infected in human HeLa cells assessed as infection rate at 1 ug/mL after 4 days by HeLa cell-infection assay; assay type: functional; how it was run: as §1
[7] = tested on: Trypanosoma cruzi; test: Antitrypanosomal activity against Trypanosoma cruzi trypomastigotes infected in human HeLa cells assessed as number of amastigotes per infected cell at 1 ug/mL after 4 days by HeLa cell-infection assay; assay type: functional; how it was run: as §1

Row | Structure (SMILES) | Activity [1] | Activity [2] | Activity [3] | MLC [4] [µM] | Activity [5] | Activity [6] [%] | Activity [7]
1 | C=C(C)[C@H]1CCC(=C)[C@H](O)C1 | inactive | – | – | – | – | – | –
2 | C=C(C)[C@@H]1C=C[C@](C)(OO)CC1 | – | 88% | inactive | 3.1 (≈ 0.522 µg/mL) | Toxic | 1.5 | 19.1
3 | C=C(C)[C@@H]1C=C[C@@](C)(O)CC1 | inactive | – | – | – | – | – | –
4 | C=C(C)[C@@H]1C=C[C@@](C)(OO)CC1 | – | Active | inactive | 0.8 (≈ 0.135 µg/mL) | Toxic | 0.13 | 12
5 | C=C(C)[C@H]1CCC(=C)[C@@H](OO)C1 | – | – | – | 1.2 (≈ 0.202 µg/mL) | – | – | –
6 | C=C(C)[C@@H]1C=C[C@](C)(O)CC1 | inactive | – | – | – | – | – | –
7 | C=C(C)[C@H]1CCC(=C)[C@@H](O)C1 | inactive | – | – | – | – | – | –
8 | CC(C)C12C=CC(C)(CC1)OO2 (stereo unspecified) [ASCARIDOLE] | – | – | inactive | 23 (≈ 3.87 µg/mL) | – | 8.5 | 22.8
9 | C=C(C)[C@H]1CCC(=C)[C@H](OO)C1 | – | 63% | inactive | 1.6 (≈ 0.269 µg/mL) | Toxic | 4.4 | 18.6
10 | Oc1ncnc2[nH]ncc12 [ALLOPURINOL] | – | – | inactive | – | – | 7 | 10.9
11 | CN(C)c1ccc(C(=C2C=CC(=[N+](C)C)C=C2)c2ccc(N(C)C)cc2)cc1.[Cl-] [GENTIAN VIOLET] | – | – | – | 6.3 | – | – | –
